Measurements published in ChEMBL document CHEMBL3525985, “Regiospecificity and stereospecificity of human UDP-glucuronosyltransferases in the glucuronidation of estriol, 16-epiestriol, 17-epiestriol, and 13-epiestradiol” (Drug Metab Dispos, 2013).
Blank lines part the entries; values can stand above or below the compound they belong to.

Key:
Assay type in all cases: ADME
[1] = system: Liver microsome; experiment: Drug metabolism in human liver microsomes assessed as 17-epiestriol-16-glucuronide formation after 15 to 60 mins by Michaelis-Menten equation analysis in presence of UDPGA
Procedure, shortened: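 Pooled human liver microsomes (30 donors), 0.5 or 10 µg, with alamethicin at 5% of total protein. Incubated with 50 mM phosphate pH 7.4, 10 mM MgCl₂, 5 mM UDPGA and 10% DMSO for 15–60 min at 37°C. Each glucuronide regioisomer quantified by HPLC, in triplicate, with substrate consumption at or below 10%.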

[2] = target: T1, UDP-glucuronosyltransferase 2A1 (Homo sapiens, UniProt P0DTE4); experiment: Drug metabolism assessed as recombinant human C-terminal His-tagged UGT2A1-mediated 17-epiestriol-17-glucuronide formation at 5 mg after 5 hrs by NMR spectroscopic analysis in presence of UDPGA
T1 sequence (P0DTE4 whole entry): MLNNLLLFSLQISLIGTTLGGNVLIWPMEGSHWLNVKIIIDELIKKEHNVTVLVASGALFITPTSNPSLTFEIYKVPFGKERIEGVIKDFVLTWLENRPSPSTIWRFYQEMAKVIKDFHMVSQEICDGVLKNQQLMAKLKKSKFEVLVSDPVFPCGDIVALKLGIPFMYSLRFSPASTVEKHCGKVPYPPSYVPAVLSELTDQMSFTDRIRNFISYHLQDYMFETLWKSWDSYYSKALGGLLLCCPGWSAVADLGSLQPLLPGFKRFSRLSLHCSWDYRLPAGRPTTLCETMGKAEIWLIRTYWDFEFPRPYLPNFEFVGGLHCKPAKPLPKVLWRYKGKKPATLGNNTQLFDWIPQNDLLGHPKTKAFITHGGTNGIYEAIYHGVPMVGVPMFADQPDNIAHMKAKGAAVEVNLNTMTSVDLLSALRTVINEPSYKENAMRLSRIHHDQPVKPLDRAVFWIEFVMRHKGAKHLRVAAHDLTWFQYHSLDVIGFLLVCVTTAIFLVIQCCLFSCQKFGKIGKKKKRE

[3] = target: T2, UDP-glucuronosyltransferase 2B4 (Homo sapiens, UniProt P06133); experiment: Drug metabolism assessed as recombinant human C-terminal His-tagged UGT2B4-mediated 17-epiestriol-17-glucuronide formation at 200 uM after 15 to 60 mins by HPLC analysis in presence of UDPGA; conditions: recombinant enzyme
T2 sequence (P06133 whole entry): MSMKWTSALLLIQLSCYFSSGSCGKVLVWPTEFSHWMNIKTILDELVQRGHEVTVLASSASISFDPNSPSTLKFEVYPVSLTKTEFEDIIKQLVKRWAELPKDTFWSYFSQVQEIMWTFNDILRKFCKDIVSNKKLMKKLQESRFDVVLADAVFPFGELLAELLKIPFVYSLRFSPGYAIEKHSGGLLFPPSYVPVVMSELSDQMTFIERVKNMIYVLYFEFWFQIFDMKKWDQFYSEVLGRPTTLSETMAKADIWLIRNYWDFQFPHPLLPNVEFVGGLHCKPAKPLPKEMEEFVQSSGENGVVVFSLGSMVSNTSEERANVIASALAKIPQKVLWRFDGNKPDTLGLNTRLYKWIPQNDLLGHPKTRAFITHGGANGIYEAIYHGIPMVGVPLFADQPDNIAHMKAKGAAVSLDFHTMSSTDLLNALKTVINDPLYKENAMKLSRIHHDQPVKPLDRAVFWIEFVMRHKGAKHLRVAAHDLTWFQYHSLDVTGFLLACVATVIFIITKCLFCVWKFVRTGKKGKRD
Procedure, shortened: (§1)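 Screening at a single substrate concentration of 200 μM, in triplicate. The reaction used 5 or 50 µg of UGT-enriched insect cell membranes in 50 mM phosphate pH 7.4 with 10 mM MgCl₂ and 5 mM UDPGA, 10% final DMSO. Incubation was 15–60 min at 37°C. Perchloric acid stopped the reaction and supernatants were analysed by HPLC. Controls lacked UDPGA. Rates were normalized to relative UGT expression level.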

[4] = target: UDP-glucuronosyltransferase 1A7 (Homo sapiens, UniProt Q9HAW7); experiment: Drug metabolism assessed as recombinant human C-terminal His-tagged UGT1A7-mediated 16-epiestriol-3-glucuronide formation after 15 to 60 mins by Michaelis-Menten equation analysis in presence of UDPGA; conditions: recombinant enzyme
Chain of UDP-glucuronosyltransferase 1A7 (Q9HAW7 whole entry): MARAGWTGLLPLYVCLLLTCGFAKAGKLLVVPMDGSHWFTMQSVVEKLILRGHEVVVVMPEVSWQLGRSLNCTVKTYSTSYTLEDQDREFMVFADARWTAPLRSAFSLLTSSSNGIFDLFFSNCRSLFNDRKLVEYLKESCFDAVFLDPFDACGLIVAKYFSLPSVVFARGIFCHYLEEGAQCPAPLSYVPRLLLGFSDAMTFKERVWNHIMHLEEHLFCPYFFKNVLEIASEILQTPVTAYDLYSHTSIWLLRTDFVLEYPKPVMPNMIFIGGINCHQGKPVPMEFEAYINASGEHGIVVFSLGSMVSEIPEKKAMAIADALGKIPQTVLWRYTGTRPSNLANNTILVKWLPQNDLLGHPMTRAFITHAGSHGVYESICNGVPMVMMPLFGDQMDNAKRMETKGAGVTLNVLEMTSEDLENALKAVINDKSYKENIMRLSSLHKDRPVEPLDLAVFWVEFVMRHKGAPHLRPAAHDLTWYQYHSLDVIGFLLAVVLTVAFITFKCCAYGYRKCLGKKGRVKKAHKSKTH

[5] = target: T1, UDP-glucuronosyltransferase 2A1; experiment: Drug metabolism assessed as recombinant human C-terminal His-tagged UGT2A1-mediated estradiol-3-glucuronide/estradiol-17-glucuronide formation at 200 uM after 15 to 60 mins by HPLC analysis in presence of UDPGA; conditions: recombinant enzyme; procedure, shortened: as §1
[6] = target: T3, UDP-glucuronosyltransferase 2B7 (Homo sapiens, UniProt P16662); experiment: Drug metabolism assessed as recombinant human C-terminal His-tagged UGT2B7-mediated estradiol-17-glucuronide formation at 200 uM after 15 to 60 mins by HPLC analysis in presence of UDPGA; conditions: recombinant enzyme
T3 sequence (P16662 whole entry): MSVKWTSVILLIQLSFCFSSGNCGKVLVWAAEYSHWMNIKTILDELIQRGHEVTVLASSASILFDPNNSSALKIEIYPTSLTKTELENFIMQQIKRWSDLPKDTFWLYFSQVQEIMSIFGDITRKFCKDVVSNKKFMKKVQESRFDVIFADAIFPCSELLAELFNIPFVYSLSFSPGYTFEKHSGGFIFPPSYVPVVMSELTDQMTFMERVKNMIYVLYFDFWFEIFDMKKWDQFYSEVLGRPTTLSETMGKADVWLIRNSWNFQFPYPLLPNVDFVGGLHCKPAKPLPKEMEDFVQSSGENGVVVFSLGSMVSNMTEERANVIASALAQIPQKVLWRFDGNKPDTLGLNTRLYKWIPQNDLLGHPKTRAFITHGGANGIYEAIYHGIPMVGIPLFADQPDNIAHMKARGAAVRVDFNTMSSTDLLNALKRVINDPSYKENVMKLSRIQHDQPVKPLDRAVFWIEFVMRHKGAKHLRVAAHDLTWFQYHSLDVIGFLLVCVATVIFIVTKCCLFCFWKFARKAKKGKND
Procedure, shortened: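 Membranes (5 or 50 µg) from insect cells expressing His-tagged UGT2B7, with 200 µM aglycone in 50 mM phosphate pH 7.4, 10 mM MgCl₂, 5 mM UDPGA and 10% DMSO (final), 15–60 min at 37°C. Stopped with perchloric acid on ice, supernatant run on HPLC. Done in triplicate with no-UDPGA controls; rates normalized to relative UGT expression.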

Km [1]: 7.8 µM
Vmax [1]: 128 pmol/min/mg
Drug metabolism [2]: metabolite_detected
Drug metabolism [3]: metabolite_detected
Compound: C[C@]12CC[C@@H]3c4ccc(O)cc4CC[C@H]3[C@@H]1C[C@@H](O)[C@H]2O

Drug metabolism [4]: 0.5 pmol/min/mg
Compound: C[C@]12CC[C@@H]3c4ccc(O)cc4CC[C@H]3[C@@H]1C[C@H](O)[C@@H]2O [EPIESTRIOL]

Drug metabolism [5]: metabolite_detected
Drug metabolism [6]: metabolite_detected
Compound: C[C@]12CC[C@@H]3c4ccc(O)cc4CC[C@H]3[C@@H]1CC[C@@H]2O [ESTRADIOL]
